pIC50: −log10 of the molar value.
Assays:
[1] = system: A549; assay: Induction of apoptosis in human A549 cells assessed as viable cells level at 0.5 times antiproliferative IC50 incubated for 24 hrs by Annexin V-FITC/propidium iodide double staining based flow cytometry (reference value: 99.7%); format: functional
[2] = system: A549; assay: Induction of apoptosis in human A549 cells assessed as late apoptosis cells level at 0.5 times antiproliferative IC50 incubated for 24 hrs by Annexin V-FITC/propidium iodide double staining based flow cytometry (reference value: 0.127%); format: functional
[3] = system: A549; assay: Antitumor activity against human A549 cells xenografted in Balb/ca-nu mouse assessed as tumor growth inhibition at 10 mg/kg, iv dosed every 3 days for total of 7 dosing rounds measured on day 18 after treatment; format: functional; settings: read-out: TGI
How it was run: (§1)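 A549 xenograft in mice, dosed by tail vein injection every 3 days; vehicle saline plus 0.2% Tween 80. n = 8 per treatment group, 6 in the vehicle group. Mean ± SE.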

[4] = system: A549; assay: Antitumor activity against human A549 cells xenografted in Balb/ca-nu mouse assessed as tumor growth inhibition at 2.5 mg/kg, iv dosed every 3 days for total of 7 dosing rounds measured on day 10 after treatment; format: functional; settings: read-out: TGI; how it was run: as §1
[5] = Antiproliferative activity against human Bel7402 cells assessed as inhibition of cell proliferation incubated for 48 hrs by CCK8 assay; format: functional, cell-based; settings: Bel-7402, 48 h
How it was run: (§2)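 Human A549 lung, Hela cervical, Bel-7402 hepatocellular and MCF-7 breast cancer cells, plus mouse embryo fibroblast NIH3T3, tested for anti-proliferative activity by CCK-8 assay. For the matrine combination tests, the chalcone and matrine were used at a 1:1 molar ratio; values given as IC50.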

[6] = system: HeLa; assay: Antiproliferative activity against human HeLa cells assessed as inhibition of cell proliferation incubated for 48 hrs by CCK8 assay; format: functional, cell-based; how it was run: as §2
[7] = system: A549; assay: Antitumor activity against human A549 cells xenografted in Balb/ca-nu mouse assessed as tumor growth inhibition at 2.5 to 10 mg/kg, iv dosed every 3 days for total of 7 dosing rounds measured after 20 days post dose; format: functional, organism-based; how it was run: as §1
[8] = system: A549; assay: Antitumor activity against human A549 cells xenografted in Balb/ca-nu mouse assessed as tumor growth inhibition at 2.5 mg/kg, iv dosed every 3 days for total of 7 dosing rounds measured on day 20 after treatment; format: functional; settings: read-out: TGI; how it was run: as §1
[9] = system: A549; assay: Antitumor activity against human A549 cells xenografted in Balb/ca-nu mouse assessed as tumor growth inhibition at 5 mg/kg, iv dosed every 3 days for total of 7 dosing rounds measured on day 10 after treatment; format: functional; settings: read-out: TGI; how it was run: as §1
[10] = system: A549; assay: Antitumor activity against human A549 cells xenografted in Balb/ca-nu mouse assessed as tumor growth inhibition at 2.5 mg/kg, iv dosed every 3 days for total of 7 dosing rounds measured on day 18 after treatment; format: functional; settings: read-out: TGI; how it was run: as §1
[11] = system: A549; assay: Antitumor activity against human A549 cells xenografted in Balb/ca-nu mouse assessed as tumor growth inhibition at 2.5 mg/kg, iv dosed every 3 days for total of 7 dosing rounds measured on day 16 after treatment; format: functional; settings: read-out: TGI; how it was run: as §1
[12] = system: A549; assay: Antitumor activity against human A549 cells xenografted in Balb/ca-nu mouse assessed as tumor growth inhibition at 10 mg/kg, iv dosed every 3 days for total of 7 dosing rounds measured on day 14 after treatment; format: functional; settings: read-out: TGI; how it was run: as §1
[13] = system: A549; assay: Antitumor activity against human A549 cells xenografted in Balb/ca-nu mouse assessed as tumor growth inhibition at 10 mg/kg, iv dosed every 3 days for total of 7 dosing rounds measured on day 20 after treatment; format: functional; settings: read-out: TGI; how it was run: as §1
[14] = system: A549; assay: Induction of apoptosis in human A549 cells incubated for 24 hrs by Annexin V-FITC/propidium iodide double staining based flow cytometry; format: functional, cell-based
[15] = system: A549; assay: Antitumor activity against human A549 cells xenografted in Balb/ca-nu mouse assessed as tumor growth inhibition at 2.5 mg/kg, iv dosed every 3 days for total of 7 dosing rounds measured on day 12 after treatment; format: functional; settings: read-out: TGI; how it was run: as §1
[16] = system: A549; assay: Induction of apoptosis in human A549 cells assessed as early apoptosis cells level at 0.5 times antiproliferative IC50 incubated for 24 hrs by Annexin V-FITC/propidium iodide double staining based flow cytometry (reference value: 0.116%); format: functional
[17] = system: A549; assay: Antitumor activity against human A549 cells xenografted in Balb/ca-nu mouse assessed as tumor growth inhibition at 10 mg/kg, iv dosed every 3 days for total of 7 dosing rounds measured on day 12 after treatment; format: functional; settings: read-out: TGI; how it was run: as §1
[18] = system: A549; assay: Antitumor activity against human A549 cells xenografted in Balb/ca-nu mouse assessed as tumor growth inhibition at 2.5 mg/kg, iv dosed every 3 days for total of 7 dosing rounds measured on day 14 after treatment; format: functional; settings: read-out: TGI; how it was run: as §1
[19] = system: A549; assay: Induction of apoptosis in human A549 cells assessed as viable cells level at IC50 incubated for 24 hrs by Annexin V-FITC/propidium iodide double staining based flow cytometry (reference value: 99.7%); format: functional
[20] = system: MCF7; assay: Antiproliferative activity against human MCF7 cells assessed as inhibition of cell proliferation incubated for 48 hrs by CCK8 assay; format: functional, cell-based; settings: MCF7, 48 h; how it was run: as §2
[21] = system: A549; assay: Induction of apoptosis in human A549 cells assessed as late apoptosis cells level at IC50 incubated for 24 hrs by Annexin V-FITC/propidium iodide double staining based flow cytometry (reference value: 0.127%); format: functional
[22] = system: A549; assay: Potency index, ratio of IC50 for 5-fluorouracil to IC50 for compound against human A549 cells incubated for 48 hrs by CCK8 assay; format: functional
[23] = Antiproliferative activity against mouse NIH/3T3 cells assessed as inhibition of cell proliferation incubated for 48 hrs by CCK8 assay; format: cell-based; settings: NIH3T3, 48 h; how it was run: as §2
[24] = system: A549; assay: Induction of apoptosis in human A549 cells assessed as necrosis cells level at 2 times antiproliferative IC50 incubated for 24 hrs by Annexin V-FITC/propidium iodide double staining based flow cytometry (reference value: 0.042%); format: functional
[25] = system: A549; assay: Induction of apoptosis in human A549 cells assessed as early apoptosis cells level at IC50 incubated for 24 hrs by Annexin V-FITC/propidium iodide double staining based flow cytometry (reference value: 0.116%); format: functional
[26] = system: A549; assay: Antitumor activity against human A549 cells xenografted in Balb/ca-nu mouse assessed as tumor growth inhibition at 5 mg/kg, iv dosed every 3 days for total of 7 dosing rounds measured on day 12 after treatment; format: functional; settings: read-out: TGI; how it was run: as §1
[27] = system: A549; assay: Antiproliferative activity against human A549 cells assessed as inhibition of cell proliferation incubated for 48 hrs by CCK8 assay; format: functional, cell-based; settings: A549, 48 h; how it was run: as §2
[28] = system: A549; assay: Induction of apoptosis in human A549 cells assessed as necrosis cells level at 0.5 times antiproliferative IC50 incubated for 24 hrs by Annexin V-FITC/propidium iodide double staining based flow cytometry (reference value: 0.042%); format: functional
[29] = system: A549; assay: Antitumor activity against human A549 cells xenografted in Balb/ca-nu mouse assessed as tumor growth inhibition at 10 mg/kg, iv dosed every 3 days for total of 7 dosing rounds measured on day 10 after treatment; format: functional; settings: read-out: TGI; how it was run: as §1
[30] = system: A549; assay: Antitumor activity against human A549 cells xenografted in Balb/ca-nu mouse assessed as tumor growth inhibition at 5 mg/kg, iv dosed every 3 days for total of 7 dosing rounds measured on day 20 after treatment; format: functional; settings: read-out: TGI; how it was run: as §1
[31] = system: A549; assay: Induction of apoptosis in human A549 cells assessed as late apoptosis cells level at 2 times antiproliferative IC50 incubated for 24 hrs by Annexin V-FITC/propidium iodide double staining based flow cytometry (reference value: 0.127%); format: functional

pIC50 [6]: 5.14
pIC50 [20]: 5.20
pIC50 [27]: 5.30
Compound: O=C(/C=C/c1cccc(Cl)c1)c1ccc(OCc2cn([C@H]3CC(=O)N4C[C@@H]5CCCN6CCC[C@@H]([C@H]56)[C@H]4C3)nn2)cc1O
Activity [1]: 57.9%
Activity [2]: 16.3%
inhibition in vivo at 10 mg/kg [3]: 86.9%
inhibition in vivo at 2.5 mg/kg [4]: 5.4%
pIC50 [5]: 5.25
TGI [7]: Dose-dependent effect
inhibition in vivo at 2.5 mg/kg [8]: 43.9%
inhibition in vivo at 5 mg/kg [9]: 29%
inhibition in vivo at 2.5 mg/kg [10]: 38.8%
inhibition in vivo at 2.5 mg/kg [11]: 33.2%
inhibition in vivo at 10 mg/kg [12]: 78.8%
inhibition in vivo at 10 mg/kg [13]: 89.6%
Activity [14]: Dose-dependent effect
inhibition in vivo at 2.5 mg/kg [15]: 12.2%
Activity [16]: 19.8%
inhibition in vivo at 10 mg/kg [17]: 70.9%
inhibition in vivo at 2.5 mg/kg [18]: 23.3%
Activity [19]: 47.7%
Activity [21]: 16.2%
Ratio IC50 [22]: 8
pIC50 [23]: 4.41
Activity [24]: 2.57%
Activity [25]: 31.1%
inhibition in vivo at 5 mg/kg [26]: 34.8%
Activity [28]: 5.99%
inhibition in vivo at 10 mg/kg [29]: 60.5%
inhibition in vivo at 5 mg/kg [30]: 64.8%
Activity [31]: 33.1%
